# Screening data from PubChem BioAssay.
# An excerpt weighted towards active compounds, which were near 3% of everything screened.
# TRPC4 inh: blocks the mouse TRPC4 cation channel; hit rate 0.39% among 300,000; AID 2247; HEK293 TRPC4beta/mu-opioid, DAMGO-evoked Fluo4 calcium flux; hits give low values; B-score at 10 µM;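 active means B-score over 3 SD under the library average, no early fluorescence shift, positive overall ratio signal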
# Target sequence (Q9QUQ5 whole entry, looked up): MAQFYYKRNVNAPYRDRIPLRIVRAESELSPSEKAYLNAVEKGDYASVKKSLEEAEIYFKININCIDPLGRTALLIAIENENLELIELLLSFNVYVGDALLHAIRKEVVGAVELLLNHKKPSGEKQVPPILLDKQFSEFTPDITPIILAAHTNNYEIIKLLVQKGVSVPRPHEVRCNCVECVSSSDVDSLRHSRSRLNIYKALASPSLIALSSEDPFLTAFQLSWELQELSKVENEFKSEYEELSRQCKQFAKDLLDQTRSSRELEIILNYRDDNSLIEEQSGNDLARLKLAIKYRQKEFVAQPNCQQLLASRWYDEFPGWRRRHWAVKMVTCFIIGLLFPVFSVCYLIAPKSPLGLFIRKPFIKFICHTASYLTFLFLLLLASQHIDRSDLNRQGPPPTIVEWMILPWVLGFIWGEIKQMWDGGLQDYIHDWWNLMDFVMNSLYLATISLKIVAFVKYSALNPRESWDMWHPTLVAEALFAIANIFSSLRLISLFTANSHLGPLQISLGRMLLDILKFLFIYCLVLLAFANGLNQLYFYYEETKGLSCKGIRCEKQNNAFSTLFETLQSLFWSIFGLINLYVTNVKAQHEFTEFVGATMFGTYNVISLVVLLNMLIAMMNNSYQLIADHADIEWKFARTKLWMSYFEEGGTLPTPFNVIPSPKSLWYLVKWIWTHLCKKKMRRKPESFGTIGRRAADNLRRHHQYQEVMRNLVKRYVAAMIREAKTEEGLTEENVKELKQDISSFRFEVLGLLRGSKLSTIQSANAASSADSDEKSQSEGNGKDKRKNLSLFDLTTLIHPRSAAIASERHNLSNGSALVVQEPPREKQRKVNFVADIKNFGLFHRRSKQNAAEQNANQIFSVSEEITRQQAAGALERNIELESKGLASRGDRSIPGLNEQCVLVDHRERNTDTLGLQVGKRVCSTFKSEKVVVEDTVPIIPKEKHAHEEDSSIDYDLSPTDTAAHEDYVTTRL
#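 Assay system – HEK293 line stably carrying TRPC4beta and mu-opioid receptor · Doses – single dose · Detection – Fluo4 calcium-dye fluorescence, kinetic read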
# TRPC6 act: activates the mouse TRPC6 cation channel; Q61143; HEK293-TRPC6 membrane potential dye fluorescence; hits give high values; B-score at 10 µM; hit rate 0.13% among 310,000;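 active means B-score of the integrated fluorescence ratio above library mean plus 3 SD, and starting fluorescence ratio within library mean plus 5 SD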;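 further: higher score means more depolarization so channel activation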
# Kir21 inh: inhibitors of mouse Kir2.1 inward-rectifier potassium channel. P35561. HEK293-Kir2.1, FluxOR thallium flux fluorescence; hits give low values. B-score at 10 µM. hit rate 0.85% among 310,000. AID 1672;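 active means fluorescence ratio B-score at or below minus 3 SD of library scores, with starting-brightness B-score within 2 SD, cut at about -4.2 in these data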;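 further: channel flux triggered by added potassium and thallium sulfate stimulus; B-score of peak minus minimum fluorescence over baseline after thallium stimulus; more negative B-score means stronger Kir2.1 block with less thallium influx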
# TRPC4 agonist: opens the mouse TRPC4 cation channel; B-score at 10 µM; hit rate 0.49% among 310,000; HEK293 TRPC4beta/mu-opioid, Fluo4 calcium fluorescence; hits give high values; AID 2237; Q9QUQ5;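 active means B-score above 5 SD of library B-scores, and initial fluorescence ratio not above library mean plus 5 SD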;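 further: positive B-score marks a calcium rise read as TRPC4 activation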
#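 Assay system – TRPC4beta and mu-opioid receptor HEK293 stable cells · Measured by – Fluo4 fluorescence, kinetic · Schedule – dye loading 45 min room temperature, 110 s kinetic read · Read-out – B-scored integrated calcium fluorescence ratio · Controls – buffer and maximal DAMGO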
# TRPC4 potent: allosterically enhances the mouse TRPC4 cation channel | HEK293 TRPC4beta/mu-opioid, DAMGO EC20, Fluo-4 Ca2+ flux; hits give high values | hit rate 0.42% among 310,000 | AID 2227 | B-score at 10 µM | Q9QUQ5;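 active means B-score of calcium response area above 5 SD of library B-scores, with initial fluorescence ratio within 5 SD of library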;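 further: B-score of integrated fluorescence ratio over time as area under calcium response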
# TRPC6 inhibitor: mouse TRPC6 channel inhibition; Q61143; HEK293-TRPC6, membrane potential dye, ACh-evoked depolarization; hits give low values; B-score at 10 µM; hit rate 1.1% among 310,000; AID 2553;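 active means B-score under library mean minus 3 SD, initial fluorescence not abnormally high, positive integrated signal ratio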;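 further: B-score derived from integrated fluorescence ratio over the kinetic read; more negative B-score means stronger inhibition of depolarization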
# * = called active by the depositor; i = inactive.
SMILES,TRPC4 inh,TRPC6 act,Kir21 inh,TRPC4 agonist,TRPC4 potent,TRPC6 inhibitor
O=C(COC(=O)c1c(F)cccc1Cl)NC1CCCC1,i,i,-0.2,i,i,i
C/C(=C\C=C(C#N)C#N)c1cc(C#N)c(N)o1,i,i,-5.1,i,i,i
COc1ccc(C(=O)C2CCCN(Cc3c(C)[nH]c4ccccc34)C2)c(OC)c1 (stereo unspecified),i,i,0.86,i,i,-5*
CC(C)(C)OC(=O)N1CCC[C@H]1C(=O)NCc1ccc(Cl)cc1Cl,i,i,0.33,i,i,i
C=CCn1c(SCc2csc(-c3ccc(C)cc3)n2)nnc1-c1ccccc1OC,i,i,-7.7*,i,i,i
c1ccc2c(N3CCCCC3)nc(N3CCCCC3)nc2c1,i,i,1.6,i,i,i
CN1CCN(CCCc2c3c(cc4c2CCC4)CCC3)CC1,i,i,-4.4*,i,i,i
COc1cccc(C(=O)NCCCN2CCN(CCCNC(=O)c3cccc(OC)c3)CC2)c1,i,i,1.9,i,12*,i
CSCc1c(C(=O)Nc2ccc3c(c2)OCO3)oc2ccccc12,i,i,-1.1,i,i,i
CCN1C(=O)/C(=C\N2CCCc3ccccc32)SC1=S,i,i,0.06,i,20*,i
C(=C\c1ccccc1)/CSc1nnc(-c2ccncc2)n1Cc1ccco1,i,i,-5.1*,i,i,i
CN(C)C(CNC(=O)c1ccc2nc[nH]c2c1)c1ccccc1 (stereo unspecified),i,i,0.44,142*,i,i
O=C(/C=C/c1ccncc1)c1ccc2c(c1)OCCO2,i,i,-4.1,i,i,i
COCCN1C(=S)N[C@@H](c2cccc(F)c2)C(C(=O)OC)=C1C,i,i,-6.8*,i,i,i
CN1CCN(c2nc(-c3ccccc3)c3cc(Cl)ccc3n2)CC1,i,i,-9.6*,i,i,i
COc1ccc(Cc2n[nH]c(=S)n2Cc2ccccc2)cc1Cl,i,i,-5*,i,i,i
CCOc1ccccc1NC(=S)N1CCN(c2cccc(OC)c2)CC1,i,i,-0.34,i,i,i
CC(Cc1ccc(O)c(O)c1)C(C)Cc1ccc(O)c(O)c1 (stereo unspecified),i,i,-11*,i,i,i
O=C(CSc1nnc(-c2ccccc2)o1)c1ccc2c(c1)OCCO2,-6*,i,0.97,i,i,i
CCOC(=O)c1c(NC(=O)c2ccc(C)cc2)sc2c1CC(C)(C)OC2,i,i,0.97,i,i,i
Cc1cc(C)cc(N/C(N)=N/c2nc(C)cc(C)n2)c1,-6*,i,-0.62,i,i,i
CC1c2ccsc2CCN1S(=O)(=O)c1cccs1 (stereo unspecified),i,i,-6.2*,i,i,i
COCCN(Cc1ccccc1)C(=O)c1c(C)nn(-c2ccccc2)c1C,i,i,-0.66,i,i,i
O=S(=O)(NCc1csc(-c2cccnc2)n1)c1ccc(Br)cc1,i,i,-7.7*,i,i,i
CC(C)Cc1nnc(NC(=O)CCC(=O)NCCc2ccc(Cl)cc2)s1,i,i,1.5,i,i,i
SMILES,TRPC4 inh,TRPC6 act,Kir21 inh,TRPC4 agonist,TRPC4 potent,TRPC6 inhibitor
C=CCNCCCCOc1ccccc1-c1ccccc1,i,i,-5.7*,i,i,i
O=C(Nc1cccc(NC(=O)c2ccco2)n1)c1ccco1,i,i,-1.8,i,i,i
COc1ccc(S(=O)(=O)N2CCN=C2SCc2cccc(C)c2)cc1,i,i,-0.97,i,i,i
O=C(c1ccc(S(=O)(=O)Nc2ccccc2)cc1)N1CCCC(C(F)(F)F)C1 (stereo unspecified),i,i,1.8,54*,i,i
CCCN1C2CCCC1CC(NC(=O)Nc1ccc(C(C)C)cc1)C2 (stereo unspecified),i,i,0.47,i,i,i
O=C(COc1coc(CN2CCN(Cc3ccccc3)CC2)cc1=O)Nc1ccccc1,i,i,-0.24,i,i,i
CCOc1cc(C)c(Cl)cc1S(=O)(=O)NCc1ccc2c(c1)OCO2,i,i,-6.6*,i,i,i
O=C(CSc1cnc2ccccc2n1)c1ccc(F)cc1,i,i,-0.89,i,i,i
COc1ccc(-c2nc(CN3CCC(C(=O)NC4CCCC4)CC3)c(C)o2)cc1OC,i,i,2.2,101*,i,i
Cc1cc(C(=O)NNC(=O)COc2ccccc2Cl)n[nH]1,i,i,-1.1,i,i,i
Cc1cc(N2CCOCC2)nc2ccc(NC(=O)CCC(=O)N3CCN(c4ccc(F)cc4)CC3)cc12,i,i,1,i,i,i
CC(=O)c1ccc(S(=O)(=O)NCc2ccc(C(=O)NCC(c3ccccc3)N(C)C)cc2)cc1 (stereo unspecified),i,i,-1.7,177*,i,i
O=C(NCCN1CCCC1)c1ccc2c(=O)n(CCc3ccccc3)c(=O)[nH]c2c1,i,i,0.04,i,12*,i
CCCCN(Cc1cccs1)S(=O)(=O)c1csc(C(N)=O)c1,i,i,-7.8*,i,i,i
CC1CCC2C(=O)N(c3ccc(NC4CCN(Cc5ccccc5)CC4)c([N+](=O)[O-])c3)C(=O)C2C1 (stereo unspecified),i,i,-1.2,72*,i,i
Cc1ccnc(NC(=O)Cn2cc([N+](=O)[O-])cn2)c1,-8*,i,1.8,i,i,i
Cc1cc(C)c(C)c(S(=O)(=O)NCc2cccnc2)c1C,i,i,-4.7*,i,i,i
C=Cc1ccc(COC(=O)c2cn(CC)c3nc(C)ccc3c2=O)cc1,i,i,2.5,i,i,i
Cc1ccc(-c2ccc3c(c2)S(=O)(=O)c2ccccc2C3=O)cc1,i,i,1.5,i,29*,i
Cc1c(Cl)cccc1NC(=S)NCC(c1cccnc1)N(C)C (stereo unspecified),i,i,-0.09,85*,i,i
OC(CNCCC(c1ccccc1)c1ccccc1)COc1ccccc1 (stereo unspecified),i,i,-6.5*,i,i,i
Cc1ccc2[nH]c3c(=O)n(CCc4cnc[nH]4)cnc3c2c1,i,i,0.73,211*,i,i
Cc1cccc(C(=O)N2CCCC(N3CCN(c4ccccc4)CC3)C2)n1 (stereo unspecified),i,i,0.16,i,i,i
